Experiment [1] relates to Rattus norvegicus. Put plainly: Tested in vivo for ability to inhibit PAF-induced hypotension in rats by measuring the drop in mean arterial blood pressure(mmHg) after 3 minutes activity. The experiment is classed as functional. A digest of the protocol: (§1)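 Male Sprague-Dawley rats (225 ± 2 g) under sodium pentobarbital (50 mg/kg ip). PAF 0.66 µg/kg injected; compounds 5 mg/kg iv given 3 min later at maximal blood pressure fall. Blood pressure changes recorded for 30 min after PAF, compared with vehicle controls (five rats per group).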

The test system of experiment [2] is Rattus norvegicus. Put plainly: Tested in vivo for ability to inhibit PAF-induced hypotension in rats by measuring the drop in mean arterial blood pressure(mmHg) after 20 minutes activity. The experiment is classed as functional. A digest of the protocol:
as §1

Consider `CCO/C(O)=C1/C(C)=NC(C)=C(C(=O)OCCSc2ccccc2)C1C` (configuration not stated), for which the MABP in the experiment with Rattus norvegicus [1] was found to be 52 mmHg; in the experiment on Rattus norvegicus [2], 23 mmHg.
Turning to `CCCC1C(C(=O)OCCSCC)=C(C)N=C(C)/C1=C(/O)OCC` (configuration not stated), the figures for the MABP in the experiment on Rattus norvegicus [1] and in the experiment with Rattus norvegicus [2] were 106 mmHg and 71 mmHg, respectively.
In the case of `CO/C(O)=C1\C(C)=NC(C)=C(C(=O)OCCSc2ccccc2)C1C` (configuration not stated), the MABP was determined as 30 mmHg in the experiment on Rattus norvegicus [1] and 14 mmHg in the experiment with Rattus norvegicus [2].
For the compound `CCO/C(O)=C1\C(C)=NC(C)=C(C(=O)OCCSC)C1C` (configuration not stated), the MABP in the experiment with Rattus norvegicus [1] came to 88 mmHg; with Rattus norvegicus [2], 29 mmHg.
On to `CO/C(O)=C1\C(C)=NC(C)=C(C(=O)OCCSC)C1C` (configuration not stated), for which the MABP is reported as 51 mmHg in the experiment on Rattus norvegicus [1] and 5 mmHg with Rattus norvegicus [2].
On the same counts, the results for `CC1=NC(C)=C(C(=O)OCCSc2ccccc2)C(C)/C1=C(\O)OC(C)C` (configuration not stated) are 78 mmHg and 27 mmHg.
On to `CCO/C(O)=C1\C(C)=NC(C)=C(C(=O)OCCSC)C1CC` (configuration not stated), for which the MABP in the experiment with Rattus norvegicus [1] came to 77 mmHg; in the experiment on Rattus norvegicus [2] it was 36 mmHg.
Take `CCO/C(O)=C1\C(C)=NC(C)=C(C(=O)OCCSCC)C1C` (configuration not stated): the MABP with Rattus norvegicus [1] came out at 64 mmHg; with Rattus norvegicus [2], 18 mmHg.
Taken in the same sequence, the figures for `CCCC1C(C(=O)OCCSC)=C(C)N=C(C)/C1=C(/O)OCC` (configuration not stated) were 101 mmHg and 60 mmHg.
As to `CCSCCO/C(O)=C1\C(C)=NC(C)=C(C(=O)OC)C1C` (configuration not stated), the MABP in the experiment with Rattus norvegicus [1] worked out at 68 mmHg; with Rattus norvegicus [2], 32 mmHg.
As for `CC1=NC(C)=C(C(=O)OCCSc2ccccc2)C(C)/C1=C(\O)OCC1CCCO1` (configuration not stated), the MABP with Rattus norvegicus [1] is on record as 63 mmHg; in the experiment with Rattus norvegicus [2], 21 mmHg.
